YB-1 expression – YB-1 expression inhibition. U2OS, qRT-PCR YB-1 vs CDIP delta delta Cp, 16 h; stronger effect = higher value; zero = DMSO, each unit about twofold. delta delta Cp (YB-1 minus CDIP) (concentration not given with the values). 30,000 compounds, 0.37% hits. AID 434959;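 active means delta delta Cp rounded down to an integer at or above 3, about 3 SD of DMSO wells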;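 further: higher means less YB-1 transcript or more CDIP transcript relative to DMSO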
INS-1E ATP HTS – preserves ATP levels in cytokine-treated INS-1E cells; INS-1E cytokine-induced death, ATP luminescence, 48 h; normalised: neutral wells 0, positive control 100; 20,000 compounds, 0.1% hits; AID 488910; protection from cytokine-induced ATP loss, % at 10 µM;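 active means mean replicate protection from cytokine-induced ATP loss at least 50% and at least 75% of replicates each reaching 50%; inconclusive means meets only one of the two criteria, mean or replicate share; inactive means fails both the mean and replicate share criteria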
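Assay system – rat INS-1E insulinoma cell line · Quantity – 8000 cells per well · Buffer or medium – RPMI without phenol red, 5% FBS · Schedule – 48 h co-treatment, 10 min post-lysis read · Technique – luminescent ATP assay (CellTiter-Glo)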
T cruzi intra – inhibitors of intracellular Trypanosoma cruzi | AID 651903 | intracellular Trypanosoma cruzi in host cells, plate reader | activity score (inhibition), % at 5.01 µM | 22,000 compounds, 4.9% hits; in the data active means activity score above about 55%; inconclusive means no clear call, values can overlap the other calls;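 further: parasites and compound incubated about four days before reading; 0% = median of neutral control wells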
Numbers without * were called inactive; ? = inconclusive; . = no result shown. Shown is part of a subset that was picked to be rich in hits.

SMILES	YB-1 expression	INS-1E ATP HTS	T cruzi intra
COc1ccc(CN(C)C[C@@H]2Oc3ccc(NS(=O)(=O)c4ccc(Cl)cc4)cc3CC(=O)N([C@H](C)CO)C[C@H]2C)cc1	0.05	0	68*
C[C@@H]1CN([C@@H](C)CO)C(=O)c2cccc(NC(=O)Nc3cccc4ccccc34)c2O[C@H]1CN(C)C(=O)Nc1ccccc1	-0.067	3	10
C[C@H](CO)N1C[C@H](C)[C@H](CN(C)CC2CCCCC2)Oc2ccc(NC(=O)Nc3ccc4c(c3)OCO4)cc2CC1=O	0.056	4	2
C[C@@H]1CN([C@@H](C)CO)C(=O)c2cccc(NC(=O)c3ccncc3)c2O[C@@H]1CN(C)CC1CCCCC1	0.28	-4	-3
C[C@H](CO)N1C[C@H](C)[C@H](CN(C)S(=O)(=O)c2cn(C)cn2)Oc2ccc(NC(=O)Nc3ccc(F)cc3)cc2CC1=O	-0.092	3	-8
C[C@H]1CN([C@@H](C)CO)C(=O)c2cc(NS(=O)(=O)c3cccs3)ccc2O[C@H]1CN(C)Cc1ccc(C(F)(F)F)cc1	-0.22	.	39
CCC(Sc1nnnn1-c1ccccc1)C(=O)Nc1sc2c(c1C#N)CCCC2 (stereo not drawn)	0.18	.	.
Cc1noc(C)c1NC(=O)Nc1ccc2c(c1)C(=O)N([C@H](C)CO)C[C@H](C)[C@@H](CN(C)S(=O)(=O)c1c(C)noc1C)OCCCC[C@@H](C)O2	-0.24	0	-4
C[C@@H]1CN([C@H](C)CO)C(=O)Cc2cc(NC(=O)Nc3ccc4c(c3)OCO4)ccc2O[C@H]1CN(C)CC1CCCCC1	-0.025	-15	64*
C[C@H]1CN([C@@H](C)CO)C(=O)Cc2cc(NC(=O)Nc3ccc4c(c3)OCO4)ccc2O[C@@H]1CN(C)Cc1ccc(C(=O)Nc2ccccc2N)cc1	0.54	-10	56*
C[C@@H]1CN([C@@H](C)CO)C(=O)c2cccc(NS(=O)(=O)c3ccccc3)c2O[C@@H]1CN(C)Cc1ccc(-c2ccccc2)cc1	-1.2	-72	87*
C[C@H]1CN([C@@H](C)CO)C(=O)c2cccc(NC(=O)c3ccncc3)c2O[C@H]1CN(C)Cc1ccc(C(F)(F)F)cc1	0.36	2	84*
C[C@H](CO)N1C[C@H](C)[C@H](CN(C)Cc2ccccc2)Oc2ccc(N(C)C)cc2CC1=O	-0.21	-2	4
CNC(=O)CCc1cc2ccccc2[nH]1	0.22	.	.
Cc1ccc(S(=O)(=O)Nc2ccc3c(c2)CC(=O)N([C@H](C)CO)C[C@H](C)[C@H](CN(C)Cc2ccc(C(F)(F)F)cc2)O3)cc1	-0.35	-6	34
C[C@@H]1CCCCO[C@@H](CN(C)S(=O)(=O)c2cccs2)[C@@H](C)CN([C@H](C)CO)C(=O)c2cc(NC(=O)CCC(F)(F)F)ccc2O1	0.26	0	-23
C[C@@H]1CN([C@H](C)CO)C(=O)c2cccc(NC(=O)CCCCCC(=O)Nc3ccccc3N)c2O[C@@H]1CN(C)Cc1ccc(C(F)(F)F)cc1	0.22	13	54
O=C(CCCCCCC(=O)Nc1ccccc1O)N/N=C/c1ccc([N+](=O)[O-])s1	-0.28	-36	89*
C[C@@H]1CN([C@H](C)CO)C(=O)c2cccc(NS(=O)(=O)c3ccccc3)c2O[C@@H]1CN(C)Cc1ccc(-c2ccccc2)cc1	0.25	-11	14
C[C@@H]1CN([C@@H](C)CO)C(=O)c2cccc(NC(=O)C3CCOCC3)c2O[C@@H]1CN(C)C(=O)NC1CCCCC1	-0.01	11	-11
CC1OC(OC2C(CO)OC(OC(=O)[C@]34CCC(C)(C)CC3C3=CCC5[C@@]6(C)CC[C@H](OC7OC(C)C(OC8OCC(O)(COC9OCC(O)C(OC%10OCC(OC%11OCC(O)(CO)C%11O)C(O)C%10O)C9O)C8O)C(O)C7O)C(C)(C)C6CC[C@@]5(C)[C@]3(C)CC4)C(O)C2O)C(O)C(O)C1O (stereo partly drawn)	-0.45	.	.
C[C@@H]1CN([C@H](C)CO)C(=O)Cc2cc(NC(=O)Nc3ccc(C(F)(F)F)cc3)ccc2O[C@@H]1CN(C)Cc1ccc(Oc2ccccc2)cc1	-0.025	-35	80*
C[C@@H]1CN([C@@H](C)CO)C(=O)c2cccc(NC(=O)c3nc4ccccc4s3)c2O[C@H]1CN(C)CC1CCCCC1	-0.031	-61	44
COc1ccc2c(c1OC)C(=O)N1c3ccccc3N=C(c3ccc(Br)cc3)CC21 (stereo not drawn)	9.6*	.	.
C[C@H](CO)N1C[C@H](C)[C@@H](CN(C)Cc2ccncc2)Oc2c(NC(=O)CCCCCC(=O)Nc3ccccc3N)cccc2C1=O	0.2	-12	8
SMILES	YB-1 expression	INS-1E ATP HTS	T cruzi intra
COc1ccc(NC(=O)Nc2cccc3c2O[C@@H](CN(C)Cc2ccc(C(=O)Nc4ccccc4N)cc2)[C@H](C)CN([C@H](C)CO)C3=O)cc1	-0.27	0	67*
C[C@H](CO)N1C[C@H](C)[C@H](CN(C)Cc2ccc(C(=O)Nc3ccccc3N)cc2)Oc2ccc(NC(=O)Nc3ccc4c(c3)OCO4)cc2CC1=O	-0.19	48	67*
COC(=O)C(CC#Cc1ccc2c(c1)[C@]1(C(=O)N2)[C@H](c2ccccc2OCCO)N2[C@H](c3ccccc3)[C@H](c3ccccc3)OC(=O)[C@H]2[C@@H]1C(=O)O)C(=O)OC	-0.64	.	.
COc1ccc(NC(=O)Nc2ccc3c(c2)CC(=O)N([C@@H](C)CO)C[C@H](C)[C@H](CN(C)S(=O)(=O)c2ccc(OC)cc2)O3)cc1	-0.29	9	-3
CCCC(O)C#Cc1cnc2c(c1)C(=O)N([C@H](C)CO)C[C@H](C)[C@H](CN(C)S(=O)(=O)c1cccc(OC)c1)O2 (stereo partly drawn)	0.12	.	14
Cc1ccc(N2C(=O)/C(=C/C=C/c3ccccc3)SC2=S)cc1	-0.29	.	.
CCOC(=O)c1cnc(S/C=C/C(=O)c2ccc(C)cc2)nc1N	0.095	.	.
C[C@@H]1CN([C@@H](C)CO)C(=O)c2cc(NS(=O)(=O)c3ccc(F)cc3)ccc2O[C@H]1CN(C)Cc1ccc(C(=O)Nc2ccccc2N)cc1	0.15	-5	57*
CCCC(O)C#Cc1cnc2c(c1)C(=O)N([C@H](C)CO)C[C@H](C)[C@H](CN(C)Cc1ccccc1)O2 (stereo partly drawn)	0.058	.	21
C[C@H]1CN([C@@H](C)CO)C(=O)c2cccc(NC(=O)NC3CCCCC3)c2O[C@H]1CN(C)Cc1ccc(Oc2ccccc2)cc1	0.31	-32	27
O=C(N/N=C\c1cc(Br)ccc1O)c1ccccc1O	0.68	-129	47
COc1ccc(NC(=O)Nc2cccc3c2O[C@H](CN(C)Cc2ccc(C(=O)Nc4ccccc4N)cc2)[C@H](C)CN([C@@H](C)CO)C3=O)cc1	0.1	2	46
O=C(N/N=C/c1cc(O)ccc1O)c1ccccc1O	0.23	-126	18
C[C@H](CO)N1C[C@H](C)[C@H](CN(C)CC2CCCCC2)Oc2c(NC(=O)Nc3ccc(C(F)(F)F)cc3)cccc2C1=O	-0.75	-82	56*
C[C@H](CO)N1C[C@H](C)[C@H](CN(C)Cc2ccc(Cl)c(Cl)c2)Oc2ccc(NS(=O)(=O)c3ccc(Cl)cc3)cc2C1=O	0.12	-11	20
COc1ccc(S(=O)(=O)Nc2ccc3c(c2)CC(=O)N([C@H](C)CO)C[C@@H](C)[C@@H](CN(C)S(=O)(=O)c2ccccc2)O3)cc1	-0.19	7	74*
